ChEMBL document CHEMBL4364248, “Discovery of 1,2,4-oxadiazole-Containing hydroxamic acid derivatives as histone deacetylase inhibitors potential application in cancer therapy” (Eur J Med Chem, 2019)

Key:
Histone deacetylase 1 = Histone deacetylase 1 (Homo sapiens, UniProt Q13547); assay: Inhibition of recombinant full length HDAC1 (unknown origin) using Ac-peptide-AMC as substrate at 100 nM after 1 hr by fluorescence assay relative to control
Outline: (§1)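 Full-length recombinant HDAC1 or HDAC6 was incubated with compound, trypsin and Ac-peptide-AMC substrate for 1 h at room temperature. Fluorescence was read at ex 355/em 460 nm. Inhibition was calculated against the DMSO vehicle control.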

[1] = target: T1, Protein deacetylase HDAC6 (Homo sapiens) (UniProt Q9UBN7); assay: Inhibition of recombinant full length HDAC6 (unknown origin) using Ac-peptide-AMC as substrate at 100 nM after 1 hr by fluorescence assay relative to control; outline: as §1
T1 sequence (whole entry): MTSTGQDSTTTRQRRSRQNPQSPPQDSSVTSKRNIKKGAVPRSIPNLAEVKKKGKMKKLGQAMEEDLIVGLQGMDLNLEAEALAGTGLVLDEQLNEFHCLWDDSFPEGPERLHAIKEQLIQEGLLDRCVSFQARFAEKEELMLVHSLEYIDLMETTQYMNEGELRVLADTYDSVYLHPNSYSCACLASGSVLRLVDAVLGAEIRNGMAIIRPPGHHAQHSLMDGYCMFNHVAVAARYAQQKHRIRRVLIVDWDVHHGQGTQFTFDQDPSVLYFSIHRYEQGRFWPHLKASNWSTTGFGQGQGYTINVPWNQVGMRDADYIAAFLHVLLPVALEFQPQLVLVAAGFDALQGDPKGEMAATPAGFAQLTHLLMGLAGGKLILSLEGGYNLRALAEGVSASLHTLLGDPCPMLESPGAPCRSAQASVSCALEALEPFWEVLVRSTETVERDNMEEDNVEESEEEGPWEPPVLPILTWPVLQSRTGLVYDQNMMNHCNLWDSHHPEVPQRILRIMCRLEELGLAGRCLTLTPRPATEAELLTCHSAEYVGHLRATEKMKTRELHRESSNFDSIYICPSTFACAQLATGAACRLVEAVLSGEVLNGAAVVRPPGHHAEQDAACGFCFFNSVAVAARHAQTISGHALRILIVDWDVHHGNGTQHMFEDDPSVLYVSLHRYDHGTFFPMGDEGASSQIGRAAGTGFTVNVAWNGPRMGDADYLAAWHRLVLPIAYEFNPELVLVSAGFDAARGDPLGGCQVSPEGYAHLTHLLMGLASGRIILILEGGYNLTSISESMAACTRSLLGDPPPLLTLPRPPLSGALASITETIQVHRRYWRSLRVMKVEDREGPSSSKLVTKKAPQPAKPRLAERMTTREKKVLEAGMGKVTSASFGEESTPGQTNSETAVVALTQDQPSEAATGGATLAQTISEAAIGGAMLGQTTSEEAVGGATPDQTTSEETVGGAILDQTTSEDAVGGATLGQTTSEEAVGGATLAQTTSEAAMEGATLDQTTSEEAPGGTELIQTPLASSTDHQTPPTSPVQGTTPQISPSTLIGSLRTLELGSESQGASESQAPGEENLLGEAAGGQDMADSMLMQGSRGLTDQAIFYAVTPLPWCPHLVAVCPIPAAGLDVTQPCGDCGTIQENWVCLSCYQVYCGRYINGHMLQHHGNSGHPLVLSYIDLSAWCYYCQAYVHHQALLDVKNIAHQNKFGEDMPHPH

Raji = assay: Antiproliferative activity against human Raji cells after 72 hrs by MTT assay; type: functional, cell-based

Sequence of Histone deacetylase 1 (Q13547 whole entry): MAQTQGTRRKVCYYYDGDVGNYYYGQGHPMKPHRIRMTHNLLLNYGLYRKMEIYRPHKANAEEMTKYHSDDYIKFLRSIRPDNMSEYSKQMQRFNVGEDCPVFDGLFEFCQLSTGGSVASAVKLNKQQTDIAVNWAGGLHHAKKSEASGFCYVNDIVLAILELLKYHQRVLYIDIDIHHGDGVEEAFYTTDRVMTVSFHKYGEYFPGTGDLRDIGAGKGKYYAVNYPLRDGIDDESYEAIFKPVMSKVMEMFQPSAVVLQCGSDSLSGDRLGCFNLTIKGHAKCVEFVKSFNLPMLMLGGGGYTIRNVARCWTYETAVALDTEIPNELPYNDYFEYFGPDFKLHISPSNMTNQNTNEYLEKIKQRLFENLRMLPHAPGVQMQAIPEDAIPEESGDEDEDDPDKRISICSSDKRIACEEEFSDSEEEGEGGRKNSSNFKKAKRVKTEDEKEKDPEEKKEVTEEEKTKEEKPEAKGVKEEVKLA

SMILES | inhibition (Histone deacetylase 1) [%] | inhibition [1] [%] | IC50 (Raji) [nM]
C=CCN1CCC(c2noc(COc3ccc(CCC(=O)NO)cc3)n2)CC1 | 4 | 15 | –
CN(Cc1nc(C2CCN(Cc3ccccc3F)CC2)no1)c1ncc(C(=O)NO)cn1 | 84 | 44 | 98.6
CN(Cc1nc(C2CCN(Cc3ccccc3Cl)CC2)no1)c1ncc(C(=O)NO)cn1 | 93 | 55 | 48.3
O=C(/C=C/c1ccc(OCc2nc(C3CCN(Cc4ccc(F)c(F)c4)CC3)no2)cc1)NO | 17 | 60 | –
CCCN1CCC(c2noc(COc3ccc(/C=C/C(=O)NO)cc3)n2)CC1 | 40 | 69 | –
Cc1ccc(CN2CCC(c3noc(CN(C)c4ncc(/C=C/C(=O)NO)cn4)n3)CC2)cc1 | 61 | 60 | 292
CN(Cc1nc(C2CCN(Cc3ccc(F)cc3Cl)CC2)no1)c1ncc(C(=O)NO)cn1 | 73 | 49 | 116
Cc1cccc(CN2CCC(c3noc(CN(C)c4ncc(C(=O)NO)cn4)n3)CC2)c1 | 93 | 54 | 47.3
Cc1cccc(CN2CCC(c3noc(COc4ccc(/C=C/C(=O)NO)cc4)n3)CC2)c1 | 25 | 73 | –
O=C(/C=C/c1ccc(OCc2nc(C3CCN(Cc4ccc(F)cc4F)CC3)no2)cc1)NO | 35 | 74 | –
O=C(CCc1ccc(OCc2nc(C3CCN(Cc4ccccc4)CC3)no2)cc1)NO | 11 | 22 | –
CCCN1CCC(c2noc(COc3ccc(CCC(=O)NO)cc3)n2)CC1 | 5 | 13 | –
CN(Cc1nc(C2CCN(Cc3ccc(C#N)cc3)CC2)no1)c1ncc(C(=O)NO)cn1 | 68 | 38 | 117
O=C(NO)c1ccc(OCc2nc(C3CCN(Cc4ccccc4)CC3)no2)cc1 | 29 | 66 | –
Cc1ccc(CN2CCC(c3noc(COc4ccc(/C=C/C(=O)NO)cc4)n3)CC2)cc1 | 32 | 76 | –
Cc1ccccc1CN1CCC(c2noc(COc3ccc(/C=C/C(=O)NO)cc3)n2)CC1 | 14 | 68 | –
CN(Cc1nc(C2CCN(Cc3ccccc3)CC2)no1)c1ncc(C(=O)NO)cn1 | 96 | 63 | 27.6

SMILES | inhibition (Histone deacetylase 1) [%] | inhibition [1] [%] | IC50 (Raji) [nM]
O=C(/C=C/c1ccc(OCc2nc(C3CCN(Cc4ccc(Br)cc4)CC3)no2)cc1)NO | 6 | 58 | –
O=C(Cc1ccc(OCc2nc(C3CCN(Cc4ccccc4)CC3)no2)cc1)NO | 18 | 35 | –
CN(Cc1nc(C2CCN(Cc3ccc(F)cc3F)CC2)no1)c1ncc(C(=O)NO)cn1 | 88 | 66 | 34.3
Cc1ccc(CN2CCC(c3noc(COc4ccc(CCC(=O)NO)cc4)n3)CC2)cc1 | 12 | 28 | –
COc1ccc(CN2CCC(c3noc(COc4ccc(/C=C/C(=O)NO)cc4)n3)CC2)cc1 | 36 | 75 | –
CN(Cc1nc(C2CCN(Cc3ccc(C(F)(F)F)cc3)CC2)no1)c1ncc(C(=O)NO)cn1 | 62 | 30 | 207
CN(Cc1nc(C2CCN(Cc3ccccc3)CC2)no1)c1ncc(/C=C/C(=O)NO)cn1 | 65 | 55 | 547
O=C(/C=C/c1ccc(OCc2nc(C3CCN(Cc4ccccc4F)CC3)no2)cc1)NO | 31 | 68 | –
CN(Cc1nc(C2CCN(Cc3ccc(F)cc3)CC2)no1)c1ncc(C(=O)NO)cn1 | 92 | 65 | 22
N#Cc1ccccc1CN1CCC(c2noc(COc3ccc(/C=C/C(=O)NO)cc3)n2)CC1 | 36 | 65 | –
O=C(/C=C/c1ccc(OCc2nc(C3CCN(Cc4ccccc4)CC3)no2)cc1)NO | 35 | 71 | –
O=C(/C=C/c1ccc(OCc2nc(C3CCN(Cc4ccc(F)cc4)CC3)no2)cc1)NO | 38 | 75 | –
C=CCN1CCC(c2noc(COc3ccc(/C=C/C(=O)NO)cc3)n2)CC1 | 34 | 66 | –
O=C(/C=C/c1ccc(OCc2nc(C3CCN(Cc4cccc(F)c4)CC3)no2)cc1)NO | 35 | 73 | –
O=C(/C=C/c1ccc(OCc2nc(C3CCN(Cc4ccccc4[N+](=O)[O-])CC3)no2)cc1)NO | 19 | 63 | –
O=C(/C=C/c1ccc(OCc2nc(C3CCN(Cc4ccccc4Cl)CC3)no2)cc1)NO | 8 | 59 | –
